Data on one molecule can be found in PMC4036123 (Cancer chemotherapy and pharmacology, 2014).

Where two headings read alike, the source gives them in different places.

For one assay, the system named is MM.1S cells. Briefly: In vitro cell invasion assay. The class given is cell-based, human. The conditions noted are these: MM.1S cells pretreated at IC50 value, Matrigel invasion chamber.
Another assay deals with RPMI-8226 cells. Kind of assay: Cellular proliferation assay. The class given is cell-based. The conditions noted are these: Homo sapiens, RPMI-8226, 48 h, read-out: IC50 (cell viability).
The subject of assay [1] is proteasome trypsin-like activity. Kind of assay: Proteasome-Glo assay in intact MM cells, trypsin-like activity. The class given is cell-based, human. To be noted: read-out: Trypsin-like IC50, 24 hours incubation. A digest of the protocol:
(§1)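 MM.1S, MM.1R and RPMI-8226 human myeloma lines were grown in RPMI medium with 10% FBS and antibiotics. Activity was read as luminescence with the Proteasome-Glo kit, following the manufacturer's protocol.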

Assay [2] has as its system proteasome chymotrypsin-like activity. Kind of assay: Proteasome-Glo assay in intact MM cells, chymotrypsin-like activity. The class given is cell-based, human. To be noted: read-out: Chymotrypsin-like IC50, 24 hours incubation. The method in brief: as §1
In another assay the test system is U266 cells. Briefly: Cellular proliferation assay. The class given is cell-based. To be noted: Homo sapiens, U-266, 48 h, read-out: IC50 (cell viability).

For `CC(C)C[C@H](NC(=O)[C@H](Cc1ccccc1)NC(=O)c1cnccn1)B(O)O` [Bortezomib], the “inhibition of invasiveness compared to control” value in the assay with MM.1S cells was found to be 37.42%. The IC50 in the assay on RPMI-8226 cells is […]; in assay [1] (MM1R cell line) it was above 18 nM; in assay [1] (MM1S cell line) it was above 18 nM; in assay [1] (RPMI822G cell line), above 18 nM; in assay [1] (U266 cell line), above 18 nM; in assay [2] (MM1R cell line) it was […]. Moreover, the concentration for half-maximal inhibition (IC50) in assay [2] (MM1S cell line) stood at […]; in assay [2] (RPMI822G cell line) it was […]; in assay [2] (U266 cell line), […]; in the assay on U266 cells, 13.5 nM.

In general, IC50 refers to the concentration at which inhibition is half-maximal.
